How the values were obtained:
A-431 = assay: Antiproliferative activity against human A431 cells after 72 hrs by CCK-8 assay; assay type: functional, cell-based
[1] = Antiproliferative activity against human HCC827 cells after 72 hrs by CCK-8 assay; assay type: functional, cell-based; conditions: HCC827, 72 h
[2] = molecular target: T1, Prostaglandin G/H synthase 1 (Ovis aries, UniProt P05979); assay: Inhibition of Ovine COX-1 preincubated for 15 mins by fluorescence analysis
T1 sequence (P05979 whole entry): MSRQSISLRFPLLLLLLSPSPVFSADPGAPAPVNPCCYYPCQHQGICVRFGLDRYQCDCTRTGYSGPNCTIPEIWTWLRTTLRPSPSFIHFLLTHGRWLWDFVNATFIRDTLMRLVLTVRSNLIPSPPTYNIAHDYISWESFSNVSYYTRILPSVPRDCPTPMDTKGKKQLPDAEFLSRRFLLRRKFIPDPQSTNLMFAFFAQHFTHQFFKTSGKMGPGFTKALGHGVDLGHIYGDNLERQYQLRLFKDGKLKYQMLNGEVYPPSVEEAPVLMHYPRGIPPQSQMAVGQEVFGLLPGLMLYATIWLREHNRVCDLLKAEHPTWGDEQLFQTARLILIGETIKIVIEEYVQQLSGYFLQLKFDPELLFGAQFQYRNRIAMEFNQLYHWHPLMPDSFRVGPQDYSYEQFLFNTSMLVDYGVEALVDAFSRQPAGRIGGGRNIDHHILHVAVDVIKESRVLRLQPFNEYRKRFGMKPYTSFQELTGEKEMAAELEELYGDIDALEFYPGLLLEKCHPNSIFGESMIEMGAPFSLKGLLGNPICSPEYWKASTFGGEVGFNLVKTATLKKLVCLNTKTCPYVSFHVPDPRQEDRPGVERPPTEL

[3] = molecular target: Epidermal growth factor receptor (Homo sapiens, UniProt P00533); assay: Inhibition of EGFR (unknown origin) using tyrosine 4 as substrate by fluorescence analysis
Sequence of Epidermal growth factor receptor (P00533 whole entry): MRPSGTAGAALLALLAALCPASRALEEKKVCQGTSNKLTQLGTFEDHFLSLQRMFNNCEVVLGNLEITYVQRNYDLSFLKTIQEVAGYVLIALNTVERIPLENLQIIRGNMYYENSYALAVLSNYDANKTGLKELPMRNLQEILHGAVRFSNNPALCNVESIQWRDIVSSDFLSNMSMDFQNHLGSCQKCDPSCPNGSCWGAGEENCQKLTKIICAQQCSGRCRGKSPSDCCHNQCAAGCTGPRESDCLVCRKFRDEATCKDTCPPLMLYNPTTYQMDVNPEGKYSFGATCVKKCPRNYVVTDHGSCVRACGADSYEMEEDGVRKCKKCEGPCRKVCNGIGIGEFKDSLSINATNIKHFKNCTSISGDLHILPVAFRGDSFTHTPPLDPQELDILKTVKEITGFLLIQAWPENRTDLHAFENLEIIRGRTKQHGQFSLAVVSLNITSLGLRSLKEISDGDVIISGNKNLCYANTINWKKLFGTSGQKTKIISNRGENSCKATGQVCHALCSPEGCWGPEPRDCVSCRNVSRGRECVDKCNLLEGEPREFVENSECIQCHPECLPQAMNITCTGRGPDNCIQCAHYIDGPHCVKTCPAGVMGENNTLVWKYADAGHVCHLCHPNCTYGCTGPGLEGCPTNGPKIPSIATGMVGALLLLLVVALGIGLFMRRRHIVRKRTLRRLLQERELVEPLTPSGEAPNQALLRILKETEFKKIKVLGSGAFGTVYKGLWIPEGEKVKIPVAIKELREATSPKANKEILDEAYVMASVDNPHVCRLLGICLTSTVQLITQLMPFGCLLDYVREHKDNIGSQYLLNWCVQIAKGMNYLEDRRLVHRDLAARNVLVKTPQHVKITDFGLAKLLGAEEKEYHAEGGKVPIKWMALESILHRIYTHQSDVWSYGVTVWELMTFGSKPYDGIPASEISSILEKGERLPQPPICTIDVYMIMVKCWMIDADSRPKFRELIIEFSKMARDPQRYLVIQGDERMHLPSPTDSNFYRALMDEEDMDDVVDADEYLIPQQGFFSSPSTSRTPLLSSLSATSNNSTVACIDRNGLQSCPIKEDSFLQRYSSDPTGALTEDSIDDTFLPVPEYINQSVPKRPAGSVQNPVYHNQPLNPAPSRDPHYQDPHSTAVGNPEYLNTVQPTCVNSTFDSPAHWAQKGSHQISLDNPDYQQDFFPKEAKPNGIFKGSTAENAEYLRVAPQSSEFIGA

[4] = Drug level in human HCC827 cells treated with 2-(4-(3-ethynylphenylamino)-6-(2-methoxyethoxy)quinazolin-7-yloxy)ethyl 2-(6-methoxynaphthalen-2-yl)propanoate by LC-MS/MS analysis; assay type: ADME, cell-based
Summary of the method: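 Conjugate added to culture medium (containing active serum) and incubated with HCC827 tumor cells for up to 24 h. Samples taken over time to follow hydrolysis of the conjugate and release of the parent molecules.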

[5] = Homo sapiens, A-431, 72 h, read-out: IC50

Compound	IC50 (A-431; [5]) [nM]	IC50 [2] [nM]	IC50 [3] [nM]	Drug metabolism [4]	IC50 (A-431; a-431)	IC50 [1] [nM]
C#Cc1cccc(Nc2ncnc3cc(OCCOC)c(OCCOC(=O)C(C)c4ccc5cc(OC)ccc5c4)cc23)c1 (stereo not drawn)	5000	–	–	–	–	500
C#Cc1cccc(Nc2ncnc3cc(OCCOC(=O)c4ccc(C(=O)Nc5ccc6c(c5)C(C)(C)CCC6(C)C)cc4)c(OCCOC)cc23)c1	> 10000	> 10000	32	–	–	200
C#Cc1cccc(Nc2ncnc3cc(OCCOC(=O)Cc4c(C)n(C(=O)c5ccc(Cl)cc5)c5ccc(OC)cc45)c(OCCOC(=O)Cc4c(C)n(C(=O)c5ccc(Cl)cc5)c5ccc(OC)cc45)cc23)c1	> 10000	31400	33	–	–	1600
C#Cc1cccc(Nc2ncnc3cc(OCCOC(=O)CC4=C(C)/C(=C/c5ccc([S+](C)[O-])cc5)c5ccc(F)cc54)c(OCCOC(=O)CC4=C(C)/C(=C/c5ccc([S+](C)[O-])cc5)c5ccc(F)cc54)cc23)c1 (stereo not drawn)	> 10000	> 10000	27	–	–	3500
C#Cc1cccc(Nc2ncnc3cc(OCCO)c(OCCOC)cc23)c1	1270	> 10000	1	metabolite_detected	–	14
C#Cc1cccc(Nc2ncnc3cc(OCCOC(=O)C(C)c4ccc(CC(C)C)cc4)c(OCCOC(=O)C(C)c4ccc(CC(C)C)cc4)cc23)c1 (stereo not drawn)	–	> 10000	> 10000	–	Not Active	16500
C#Cc1cccc(Nc2ncnc3cc(OCCOC(=O)Cc4c(C)n(C(=O)c5ccc(Cl)cc5)c5ccc(OC)cc45)c(OCCOC)cc23)c1	> 10000	11300	27	–	–	900
C#Cc1cccc(Nc2ncnc3cc(OCCOC)c(OCCOC(=O)CC4=C(C)/C(=C\c5ccc([S+](C)[O-])cc5)c5ccc(F)cc54)cc23)c1 (stereo not drawn)	4800	–	–	–	–	400
C#Cc1cccc(Nc2ncnc3cc(OCCOC(=O)CC4=C(C)/C(=C\c5ccc([S+](C)[O-])cc5)c5ccc(F)cc54)c(OCCOC)cc23)c1 (stereo not drawn)	5400	> 10000	31	–	–	300
C#Cc1cccc(Nc2ncnc3cc(OCCOC(=O)c4ccc(C(=O)Nc5ccc6c(c5)C(C)(C)CCC6(C)C)cc4)c(OCCOC(=O)c4ccc(C(=O)Nc5ccc6c(c5)C(C)(C)CCC6(C)C)cc4)cc23)c1	–	> 10000	880	–	Not Active	> 10000
C#Cc1cccc(Nc2ncnc3cc(OCCOC)c(OCCOC(=O)Cc4c(C)n(C(=O)c5ccc(Cl)cc5)c5ccc(OC)cc45)cc23)c1	> 10000	–	–	–	–	1200
C#Cc1cccc(Nc2ncnc3cc(OCCOC(=O)C(C)c4ccc5cc(OC)ccc5c4)c(OCCOC(=O)C(C)c4ccc5cc(OC)ccc5c4)cc23)c1 (stereo not drawn)	–	> 10000	390	–	Not Active	2300
C#Cc1cccc(Nc2ncnc3cc(OCCOC)c(OCCOC(=O)C(C)c4ccc(CC(C)C)cc4)cc23)c1 (stereo not drawn)	> 10000	–	–	–	–	> 10000
C#Cc1cccc(Nc2ncnc3cc(OCCOC)c(OCCOC)cc23)c1 [ERLOTINIB]	–	> 10000	–	–	–	–
C#Cc1cccc(Nc2ncnc3cc(OCCOC(=O)C(C)c4ccc(CC(C)C)cc4)c(OCCOC)cc23)c1 (stereo not drawn)	2200	44700	9	–	–	400

Further lines, with some results ahead:

IC50 (A-431; [5]) [nM]	IC50 [2] [nM]	IC50 [3] [nM]	Drug metabolism [4]	IC50 (A-431; a-431)	Compound	IC50 [1] [nM]
1800	> 10000	5	–	–	C#Cc1cccc(Nc2ncnc3cc(OCCOC(=O)c4ccccc4OC(C)=O)c(OCCOC)cc23)c1	100
–	–	> 10000	–	–	CC(C)Cc1ccc(C(C)C(=O)O)cc1 (stereo not drawn) [IBUPROFEN]	–
> 10000	39600	34	–	–	C#Cc1cccc(Nc2ncnc3cc(OCCOC(=O)c4ccccc4OC(C)=O)c(OCCOC(=O)c4ccccc4OC(C)=O)cc23)c1	900
> 10000	–	–	–	–	C#Cc1cccc(Nc2ncnc3cc(OCCOC)c(OCCOC(=O)c4ccccc4OC(C)=O)cc23)c1	100
1700	–	–	–	–	C#Cc1cccc(Nc2ncnc3cc(OCCOC)c(OCCOC(=O)C(C)c4cccc(C(=O)c5ccccc5)c4)cc23)c1 (stereo not drawn)	300
–	–	> 10000	–	–	CC(=O)Oc1ccccc1C(=O)O [ASPIRIN]	–
–	16000	> 10000	–	–	CC1=C(CC(=O)O)c2cc(F)ccc2/C1=C\c1ccc([S+](C)[O-])cc1 (stereo not drawn)	–
> 10000	–	–	–	–	C#Cc1cccc(Nc2ncnc3cc(OCCOC(=O)C(C)c4cccc(C(=O)c5ccccc5)c4)c(OCCOC(=O)C(C)c4cccc(C(=O)c5ccccc5)c4)cc23)c1 (stereo not drawn)	2100
–	–	> 10000	metabolite_detected	–	COc1ccc2cc(C(C)C(=O)O)ccc2c1 (racemic)	–
–	–	> 10000	–	–	COc1ccc2c(c1)c(CC(=O)O)c(C)n2C(=O)c1ccc(Cl)cc1 [INDOMETHACIN]	–
–	67	> 10000	–	–	CC(C(=O)O)c1cccc(C(=O)c2ccccc2)c1 (stereo not drawn) [KETOPROFEN]	–
